≈ marks a conversion by molar mass, not a printed value. Read-outs that look alike come from different tables or passages of the source.
How the values were obtained:
[1] = test system: HCC827; experiment: MTT assay, cell viability after 72 h; type: cell-based, human; settings: read-out: IC50 (at day 3)
Summary of the method: (§1)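 Cells were kept in RPMI-1640 with 10% FBS at 37 °C and 5% CO₂, grown to confluency, seeded at 5,000–7,000 per well, and incubated 24 h. Medium was replaced with medium holding test compound, diluted from a 1% DMSO/water suspension, in six replicates each in triplicate. After 72 h, MTT in PBS was added for 4 h. Medium was then removed, formazan dissolved in DMSO, and OD read at 540 nm.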

[2] = test system: NCI-H1975; experiment: MTT assay, cell viability after 72 h; type: cell-based, human; settings: read-out: IC50 (at day 3)
Summary of the method: as §1

[3] = test system: NCI-H460; experiment: MTT assay, cell viability after 72 h; type: cell-based, human; settings: read-out: IC50 (at day 3)
Summary of the method: as §1

[4] = test system: NSCLC cell lines NCI-H460, NCI-H1975, and HCC827; experiment: MTT assay, values stated for the whole panel of NSCLC cell lines; type: cell-based, human; settings: Homo sapiens, 72 h, read-out: IC50 values against the panel of cancer cell lines
Summary of the method: as §1

[5] = Water solubility from a filtered saturated solution, by weight; type: physicochemical; settings: water, thermodynamic from solid
[6] = test system: NCI-H460 cell line; experiment: Annexin V; type: cell-based, human; settings: H460 cells, treatment 6 h; IC23 and cisplatin at 40 μM
Summary of the method: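 NCI-H460 cells were seeded at 1×10^5 per well and left to adhere overnight. Test compound or cisplatin (40 µM) was diluted into medium from a 1% DMSO/water solution, and untreated controls got fresh medium, with 2 wells per treatment. After exposure, cells were washed twice in cold PBS and stained with FITC-Annexin V and PI in 1× binding buffer for 15 min at room temperature in the dark. Imaging used fluorescence microscopy at 10× and 20×.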

[7] = test system: PARP and caspase-3 in NCI-H460 cells; experiment: Western blotting of apoptotic proteins caspase-3 and PARP; type: cell-based, human; settings: H460 cells, 5 μM, 36 h
Summary of the method: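 Confluent NCI-H460 cells, seeded at 1×10^5 per well in RPMI-1640 with 10% FBS and 1% pen-strep, were serum-starved 24 h, then treated. Cells were lysed in ice-cold Tris pH 7.5/Triton X-100 buffer with protease/phosphatase inhibitors. Equal lysate amounts were run on 4–12% SDS-PAGE and moved to PVDF, then probed with PARP, caspase-3 and GAPDH antibodies (1:1,000, 4 °C overnight) and HRP anti-rabbit (1:5,000). Detection was by ECL, with GAPDH reprobe for normalization and cisplatin lysates as control.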

## CCCCCCCn1c[n+](Cc2ccc3ccccc3c2)c(Cl)c1Cl [Compound 7, 4,5-dichloro-1-heptyl-3-(naphthalen-2-ylmethyl)-imidazolium bromide]
[1]; Homo sapiens, HCC827, 72 h
  IC50: 6 µM
[2]; Homo sapiens, NCI-H1975, 72 h
  IC50: 4 µM
[3]; Homo sapiens, NCI-H460, 72 h
  IC50: 6 µM
[4]
  IC50: ≤ 10 µM

## Cn1c(=O)c2c(ncn2Cc2ccc3ccccc3c2)n(C)c1=O [Compound 14, 1,3-dimethyl-7-(naphthalen-2-ylmethyl)xanthine]
[1]; Homo sapiens, HCC827, 72 h
  IC50: 28 µM
[2]; Homo sapiens, NCI-H1975, 72 h
  IC50: 12 µM
[3]; Homo sapiens, NCI-H460, 72 h
  IC50: 8 µM
[5]
  solubility: 800 µg/mL (≈ 2500 µM)

## Clc1c(Cl)[n+](CCc2ccc3ccccc3c2)cn1CCc1ccc2ccccc2c1 [Compound 21, 4,5-Dichloro-1,3-bis(2-(naphthalen-2-yl)ethyl)-imidazolium bromide]
[1]; Homo sapiens, HCC827, 72 h
  IC50: 8 µM
[2]; Homo sapiens, NCI-H1975, 72 h
  IC50: 8 µM
[3]; Homo sapiens, NCI-H460, 72 h
  IC50: 8 µM

## Clc1c(Cl)[n+](Cc2ccccc2)cn1CCc1cccc2ccccc12 [Compound 19, 3-benzyl-4,5-dichloro-1-(2-(naphthalen-1-yl)ethyl)-imidazolium bromide]
[1]; Homo sapiens, HCC827, 72 h
  IC50: > 30 µM
[2]; Homo sapiens, NCI-H1975, 72 h
  IC50: 14 µM
[3]; Homo sapiens, NCI-H460, 72 h
  IC50: 12 µM

## CCCn1c[n+](Cc2ccc3ccccc3c2)c(Cl)c1Cl.[Br-] [Compound 2, 4,5-dichloro-3-(naphthalen-2-ylmethyl)-1-propylimidazolium bromide]
[1]; Homo sapiens, HCC827, 72 h
  IC50: > 30 µM
[2]; Homo sapiens, NCI-H1975, 72 h
  IC50: 22 µM
[3]; Homo sapiens, NCI-H460, 72 h
  IC50: 19 µM
[4]
  IC50: ≥ 19 µM
[5]
  solubility: 5200 µg/mL

## Clc1c(Cl)[n+](CCc2cccc3ccccc23)cn1CCc1cccc2ccccc12.[Br-] [Compound 17, 4,5-dichloro-1,3-bis(2-(naphthalen-1-yl)ethyl)-imidazolium bromide]
[1]; Homo sapiens, HCC827, 72 h
  IC50: 11 µM
[2]; Homo sapiens, NCI-H1975, 72 h
  IC50: 8 µM
[3]; Homo sapiens, NCI-H460, 72 h
  IC50: 8 µM
[5]
  solubility: 400 µg/mL

## Clc1c(Cl)[n+](Cc2ccc3ccccc3c2)cn1CCc1ccc2ccccc2c1 [Compound 22, 4,5-dichloro-1-(2-(naphthalen-2-yl)ethyl)-3-(naphthalen-2-ylmethyl)-imidazolium bromide]
[1]; Homo sapiens, HCC827, 72 h
  IC50: 9 µM
[2]; Homo sapiens, NCI-H1975, 72 h
  IC50: 7 µM
[3]; Homo sapiens, NCI-H460, 72 h
  IC50: 4 µM

## N.N.[Cl][Pt][Cl] [cisplatin, reference compound]
[6]
  stage of apoptosis (Annexin V / PI): early-stage apoptosis
[1]; HCC827, 72 h exposure, MTT
  IC50: 4 µM
[7]
  PARP-1 cleavage and amount of procaspase-3: both PARP-1 cleavage and a reduced amount of procaspase-3
[2]; NCI-H1975, 72 h exposure, MTT
  IC50: 10 µM
[3]; NCI-H460, 72 h exposure, MTT
  IC50: 3 µM

## CCCCCn1c[n+](Cc2ccc3ccccc3c2)c(Cl)c1Cl.[Br-] [Compound 5, 4,5-dichloro-3-(naphthalen-2-ylmethyl)-1-pentylimidazolium bromide]
[1]; Homo sapiens, HCC827, 72 h
  IC50: 12 µM
[2]; Homo sapiens, NCI-H1975, 72 h
  IC50: 12 µM
[3]; Homo sapiens, NCI-H460, 72 h
  IC50: 10 µM
[4]
  IC50: 10 to 12 µM
[5]
  solubility: 3100 µg/mL

## CCCCCCCCCn1c[n+](Cc2ccc3ccccc3c2)c(Cl)c1Cl.[Br-] [Compound 8, 4,5-dichloro-3-(naphthalen-2-ylmethyl)-1-nonylimidazolium bromide]
[1]; Homo sapiens, HCC827, 72 h
  IC50: 3 µM
[2]; Homo sapiens, NCI-H1975, 72 h
  IC50: 3 µM
[3]; Homo sapiens, NCI-H460, 72 h
  IC50: 10 µM
[4]
  IC50: ≤ 10 µM
[5]
  solubility: 300 µg/mL

## Clc1c(Cl)[n+](Cc2ccc3ccccc3c2)cn1Cc1ccccc1 [Compound 11, 1-benzyl-4,5-dichloro-3-(naphthalen-2-ylmethyl)-imidazolium bromide]
[1]; Homo sapiens, HCC827, 72 h
  IC50: 15 µM
[2]; Homo sapiens, NCI-H1975, 72 h
  IC50: 12 µM
[3]; Homo sapiens, NCI-H460, 72 h
  IC50: 15 µM
[4]
  IC50: 12 to 15 µM

## Clc1ncn(CCc2ccc3ccccc3c2)c1Cl [Compound 20, 4,5-dichloro-1-(2-(naphthalen-2-yl)ethyl)-imidazole]
[1]; Homo sapiens, HCC827, 72 h
  IC50: > 30 µM
[2]; Homo sapiens, NCI-H1975, 72 h
  IC50: > 30 µM
[3]; Homo sapiens, NCI-H460, 72 h
  IC50: > 30 µM
